In ChEMBL document CHEMBL4609990, “Design and synthesis of cyanamides as potent and selective N-acylethanolamine acid amidase inhibitors” (Bioorg Med Chem, 2020):

What was measured:
[1] = biological target: T1, N-acylethanolamine-hydrolyzing acid amidase (Homo sapiens, UniProt Q02083); assay: Inhibition of activated human NAAA using fluorogenic PAMCA and N-4-methylcoumarin as substrate incubated for 90 mins by fluorescence based assay
T1 sequence (Q02083 whole entry): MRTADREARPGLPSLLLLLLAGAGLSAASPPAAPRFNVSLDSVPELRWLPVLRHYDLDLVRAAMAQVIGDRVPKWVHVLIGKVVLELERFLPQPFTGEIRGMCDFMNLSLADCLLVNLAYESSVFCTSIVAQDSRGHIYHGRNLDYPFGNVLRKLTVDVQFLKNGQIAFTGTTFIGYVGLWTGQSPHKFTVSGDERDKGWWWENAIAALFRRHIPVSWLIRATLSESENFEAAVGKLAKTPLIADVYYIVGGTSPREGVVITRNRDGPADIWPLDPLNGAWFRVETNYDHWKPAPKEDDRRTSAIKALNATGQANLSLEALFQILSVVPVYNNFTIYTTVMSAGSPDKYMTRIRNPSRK
In short: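 Purified activated hNAAA (final 0.25 µg/mL) in 100 mM citrate-phosphate pH 4.5, 3 mM DTT, 0.1% Triton X-100, 0.05% BSA, 150 mM NaCl; compound in DMSO preincubated 90 min at room temperature. PAMCA added (final 5 µM), reaction at 37 °C for 90 min, fluorescence ex 360/em 460 nm read every 10 min. RFU converted to AMC via AMC standard curve. IC50 from eight concentrations, triplicate.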

[2] = biological target: T2, Fatty-acid amide hydrolase 1 (Homo sapiens, UniProt O00519); assay: Inhibition of recombinant human FAAH expressed in Escherichia coli using fluorogenic AAMCA as substrate by fluorimetric assay
T2 sequence (O00519 whole entry): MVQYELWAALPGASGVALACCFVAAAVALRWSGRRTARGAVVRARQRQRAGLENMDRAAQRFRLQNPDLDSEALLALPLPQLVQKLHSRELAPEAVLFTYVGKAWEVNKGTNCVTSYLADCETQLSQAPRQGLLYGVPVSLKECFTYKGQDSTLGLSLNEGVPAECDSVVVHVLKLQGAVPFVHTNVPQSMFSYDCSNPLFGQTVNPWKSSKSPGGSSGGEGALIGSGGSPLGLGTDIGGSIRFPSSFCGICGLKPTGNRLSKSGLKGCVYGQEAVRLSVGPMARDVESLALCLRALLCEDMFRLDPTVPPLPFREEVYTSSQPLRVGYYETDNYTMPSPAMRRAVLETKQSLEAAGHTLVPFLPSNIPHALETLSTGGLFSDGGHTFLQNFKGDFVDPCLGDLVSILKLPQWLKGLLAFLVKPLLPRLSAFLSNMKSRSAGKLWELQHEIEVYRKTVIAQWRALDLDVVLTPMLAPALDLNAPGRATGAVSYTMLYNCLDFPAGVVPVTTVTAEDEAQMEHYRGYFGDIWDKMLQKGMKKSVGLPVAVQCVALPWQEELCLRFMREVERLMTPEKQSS
In short: (§1)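 Human recombinant FAAH expressed in E. coli and purified; fluorometric assay with arachidonoyl 7-amino-4-methylcoumarin amide (AAMCA) as substrate; IC50 by curve fitting, or percent inhibition at 1 µM.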

[3] = biological target: T3, Monoglyceride lipase (Homo sapiens, UniProt Q99685); assay: Inhibition of recombinant human hexaHis-tagged MGL expressed in Escherichia coli BL21 (DE3) using fluorogenic AHMMCE as substrate preincubated for 1 hr followed by substrate addition by fluorimetric assay
T3 sequence (Q99685 whole entry): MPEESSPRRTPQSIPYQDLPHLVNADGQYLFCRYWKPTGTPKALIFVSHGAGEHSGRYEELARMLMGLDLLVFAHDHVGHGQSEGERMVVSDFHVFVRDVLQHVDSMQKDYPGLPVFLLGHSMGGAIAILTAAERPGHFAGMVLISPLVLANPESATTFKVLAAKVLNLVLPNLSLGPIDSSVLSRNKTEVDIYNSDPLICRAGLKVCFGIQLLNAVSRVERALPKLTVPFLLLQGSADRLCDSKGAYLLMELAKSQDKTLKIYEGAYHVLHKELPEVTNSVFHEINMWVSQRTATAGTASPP
In short: (§2)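 Human recombinant MGL expressed in E. coli and purified; fluorometric assay using arachidonoyl 7-hydroxy-6-methoxy-4-methylcoumarin ester (AHMMCE) as substrate; IC50 by curve fitting, or percent inhibition at 1 µM.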

[4] = species on record: Homo sapiens; assay: Selectivity index, ratio of IC50 for recombinant human FAAH expressed in Escherichia coli using fluorogenic AAMCA as substrate by fluorimetric assay to IC50 human NAAA using fluorogenic PAMCA and N-4-methylcoumarin as substrate incubated for 90 mins by fluorescence based assay
[5] = species on record: Homo sapiens; assay: Selectivity index, ratio of IC50 for human hexaHis-tagged MGL expressed in Escherichia coli BL21 (DE3) using fluorogenic AHMMCE as substrate preincubated for 1 hr followed by substrate addition by fluorimetric assay to IC50 human NAAA using fluorogenic PAMCA and N-4-methylcoumarin as substrate incubated for 90 mins by fluorescence based assay
[6] = species on record: Homo sapiens; assay: Selectivity index, ratio of IC50 for human Cathepsin K using […] as substrate preincubated with enzyme for 90 mins followed by substrate addition by fluorimetry analysis to IC50 human NAAA using fluorogenic PAMCA and N-4-methylcoumarin as substrate incubated for 90 mins by fluorescence based assay
[7] = biological target: T4, N-acylethanolamine-hydrolyzing acid amidase (Homo sapiens) (UniProt Q02083); assay: Irreversible inhibition of activated human NAAA assessed as ratio of Kinact/Ki using fluorogenic PAMCA and N-4-methylcoumarin as substrate
T4 sequence (whole entry): T1 sequence (Q02083 whole entry)

[8] = Half life in artificial gastric fluid by HPLC analysis; type: physicochemical
In short: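 Compound at 200 μM incubated in artificial gastric juice; reaction quenched with acetonitrile and samples analysed by HPLC to estimate half-life (min).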

[9] = biological target: T5, Fatty-acid amide hydrolase 1 (Homo sapiens) (UniProt O00519); assay: Inhibition of recombinant human FAAH expressed in Escherichia coli at 1 uM using fluorogenic AAMCA as substrate by fluorimetric assay relative to control; in short: as §1
T5 sequence (whole entry): T2 sequence (O00519 whole entry)

[10] = biological target: T6, Monoglyceride lipase (Homo sapiens) (UniProt Q99685); assay: Inhibition of recombinant human hexaHis-tagged MGL expressed in Escherichia coli BL21 (DE3) at 1 uM using fluorogenic AHMMCE as substrate preincubated for 1 hr followed by substrate addition by fluorimetric assay relative to control; in short: as §2
T6 sequence (whole entry): T3 sequence (Q99685 whole entry)

[11] = biological target: T7, Cathepsin K (Homo sapiens, UniProt P43235); assay: Inhibition of recombinant human Cathepsin K using Z-Phe-Arg-AMC as substrate preincubated with enzyme for 120 mins followed by substrate addition by fluorimetry analysis
T7 sequence (P43235 whole entry): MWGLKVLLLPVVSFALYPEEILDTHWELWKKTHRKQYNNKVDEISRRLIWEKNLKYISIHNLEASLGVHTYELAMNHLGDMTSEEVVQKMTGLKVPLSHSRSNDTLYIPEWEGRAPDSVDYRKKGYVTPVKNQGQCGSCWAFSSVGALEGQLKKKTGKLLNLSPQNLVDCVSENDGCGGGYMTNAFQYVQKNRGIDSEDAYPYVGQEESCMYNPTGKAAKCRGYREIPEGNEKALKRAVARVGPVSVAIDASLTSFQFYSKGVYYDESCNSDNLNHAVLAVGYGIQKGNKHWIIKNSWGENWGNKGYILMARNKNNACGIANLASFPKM

[12] = Half life in human plasma by HPLC analysis

Structure (SMILES)	IC50 [1]	also measured
COc1ccc(-c2ccc(COC3(c4cccnc4)CN(C#N)C3)c(F)c2)cc1F	4.6 nM	IC50 [2]: 2 nM
N#CN1CC(COCc2ccc(-c3ccccc3)cc2)C1	3.4 nM	Ratio [7]: 3.04 ×10⁶ /M/s
COc1cccc(OC)c1-c1ccc(COC2CN(C#N)C2)cc1	67.5 nM	–
N#CN1CC(OCc2ccc(-c3ccc4c(c3)OCCO4)cc2)(c2ccccc2)C1	6.1 nM	inhibition [9]: 99%; inhibition [10]: 13.5%
N#CN1CC(CNS(=O)(=O)c2ccccc2)C1	–	IC50 [11]: 50 nM
N#CN1CC(OCc2ccc(-c3ccc4c(c3)OCO4)cc2)(c2ccccc2)C1	9.2 nM	inhibition [9]: 99%; inhibition [10]: 59%
N#CN1CC[C@@H](OCc2ccc(-c3ccccc3)cc2)C1	26.4 nM	–
COc1ccncc1-c1ccc(COC2CN(C#N)C2)cc1	40 nM	–
COc1cccc(-c2ccc(C(OC3CN(C#N)C3)c3ccccc3)cc2)c1 (stereo not given)	11.6 nM	–
COc1ccccc1-c1cc(Oc2ccccc2)ccc1COC1CN(C#N)C1	23.7 nM	–
COc1ccc(-c2cc(Oc3ccccc3)ccc2COC2CN(C#N)C2)cc1	5.7 nM	–

Continued by falling IC50 [1], values first:

IC50 [1]	Structure (SMILES)	also measured
2.8 nM	N#CN1CC(OCc2ccc(-c3ccccc3)cc2)C1	Ratio [7]: 3.03 ×10⁶ /M/s
2.8 nM	COc1cccc(-c2ccc(COC3CN(C#N)C3)c(OC)c2)c1	–
2.5 nM	N#Cc1ccc(-c2cc(Oc3ccccc3)ccc2COC2CN(C#N)C2)cc1	–
1.8 nM	COc1cccc(-c2ccc(COC3(C)CN(C#N)C3)cc2)c1	IC50 [2]: 0.36 nM; IC50 [3]: 1060 nM; Ratio IC50 [4]: 0.2; Ratio IC50 [5]: 500; Ratio IC50 [6]: 50
1.1 nM	N#CN1CC(OCc2ccc(Oc3ccccc3)cc2)C1	Ratio [7]: 1.33 ×10⁶ /M/s
0.94 nM	COc1ccc(-c2ccc(COC3CN(C#N)C3)cc2)cc1	Ratio [7]: 3.25 ×10⁶ /M/s
0.88 nM	COc1cccc(-c2ccc(COC3CN(C#N)C3)cc2)c1OC	Ratio [7]: 8.4 ×10⁶ /M/s
0.68 nM	N#CN1CC(OCc2ccc(-c3ccc(F)cc3)cc2)C1	Ratio [7]: 2.09 ×10⁶ /M/s
0.47 nM	COc1cccc(-c2ccc(COC3CN(C#N)C3)c(F)c2)c1	half-life [8]: 271 min
0.35 nM	COc1ccc(-c2ccc(COC3(C4CC4)CN(C#N)C3)c(F)c2)cc1F	IC50 [2]: 1 nM; half-life [12]: 127 min
